For data set [1], the system named is RAW264.7. In words: Antiinflammatory activity in mouse RAW264.7 cells assessed as inhibition of LPS-induced nitric oxide production after 24 hrs by Griess reagent assay. Type of data set: functional, cell-based. The following applies: RAW264.7, 24 h. Put shortly:
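RAW264.7 murine macrophages grown in DMEM with 10% heat-inactivated FBS at 37 °C, 5% CO2. After 24 h, medium renewed; compounds added at 0, 1, 5, 10 or 20 µg/mL with LPS 1 µg/mL, then 24 h incubation. Supernatant nitrite measured with Griess reagent, absorbance 540 nm. Results given as percent of untreated control. Mean ± SD of three experiments, each in triplicate.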
A general note: The Griess reaction detects nitrite, a stable product of nitric oxide.

The subject of data set [2] is KB. In words: Cytotoxicity against human KB cells at 20 uM by modified MTT assay. Type of data set: functional, cell-based. For orientation: Formazan colour is commonly taken as a measure of viable cells.
The test system of data set [3] is Daoy. In words: Cytotoxicity against human DaOY cells at 20 uM by modified MTT assay. Type of data set: functional, cell-based.
Data set [4] has as its system WiDr. The data set is described as follows: Cytotoxicity against human WiDr cells at 20 uM by modified MTT assay. The format is functional, cell-based.
Data set [5] has as its system Radical scavenging activity. In words: Antioxidant activity assessed as DPPH radical scavenging activity after 30 mins by ELISA. Type of data set: functional. An outline of the steps:
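Sample (200-3.125 µg/mL) or quercetin (25-3.125 µg/mL), 120 µL, mixed with 30 µL of 0.75 mM DPPH in methanol. Shaken in the dark at room temperature for 30 min, then absorbance read at 517 nm. Methanol in place of sample served as negative control. ED50 is the concentration giving 50% reduction of DPPH radicals.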
In general terms: The DPPH test is a chemical assay of radical scavenging.

The test system of data set [6] is HeLa. In words: Cytotoxicity against human HeLa cells at 20 uM by modified MTT assay. The format is functional, cell-based.
Data set [7] in a line: Cytotoxicity against mouse RAW264.7 cells assessed as cell viability by modified MTT assay. The format is cell-based. On the set-up: concentration or dose not given beside the values. The note with it: read-out: Activity. Put shortly: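 RAW264.7 cells after the same LPS (1 µg/mL) and compound (0-20 µg/mL) 24 h exposure used for NO measurement. MTT (5 mg/mL stock in PBS, 10 µL per 100 µL culture) added for 4 h at 37 °C. Formazan dissolved in DMSO and read at 550 nm. Untreated cells taken as 100% viability.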

SMILES strings stand for the structures. Calls of active or inactive are those of the source. The calls are words filed in the database; no cut-off is given here.

Consider `C=C(CO)[C@H]1C[C@@H]2[C@@H](CC[C@H]3C(C)(C)[C@@H](O[C@@H]4O[C@H](CO)[C@@H](O)[C@H](O)[C@H]4O[C@@H]4O[C@@H](C)[C@H](O)[C@@H](O)[C@H]4O)CC[C@]23C)[C@H]1O` [NORALPINDENOSIDE A], for which the IC50 in data set [1] was found to be 31.8 µM. The result in data set [2], in data set [3], in data set [4] and in data set [6] was inactive. For the same molecule, the ED50 in data set [5] is more than 200 µg/mL. Also, in data set [7], the viability was more than 80%.

For the molecule `O=c1c(O)c(-c2ccc(O)cc2O)oc2cc(O[C@@H]3O[C@H](CO)[C@@H](O)[C@H](O)[C@H]3O)cc(O)c12`, the half-inhibitory concentration (IC50) in data set [1] turned out to be 39.1 µM. In addition, the result in data set [2], in data set [3], in data set [4] and in data set [6] was inactive. In data set [5], the ED50 turned out to be 22.2 µM. The viability in data set [7] is more than 80%.

Turning to `C[C@@H]1O[C@@H](O[C@H]2[C@H](O[C@H]3CC[C@]4(C)C5=C(CC[C@H]4C3(C)C)CO[C@@H](C3=CCOC3=O)C5)O[C@H](CO)[C@@H](O)[C@@H]2O)[C@H](O)[C@H](O)[C@H]1O` [ALPINDENOSIDE B], the 50% inhibitory concentration (IC50) in data set [1] stood at 49.3 µM. For the same molecule, the outcome in data set [2], in data set [3], in data set [4] and in data set [6] was inactive. Moreover, the ED50 in data set [5] is more than 200 µg/mL. For the same molecule, the viability in data set [7] was more than 80%.

Consider `CC1(C)[C@@H](O)CC[C@]2(C)C3=C(CC[C@@H]12)CO[C@@H](C1=CCOC1=O)C3` [AULACOCARPINOLIDE], for which the concentration for half-maximal inhibition (IC50) in data set [1] is 44.6 µM. Besides, the outcome in data set [2], in data set [3], in data set [4] and in data set [6] was inactive. Moreover, the viability in data set [7] was more than 80%.

For `C=C(C)[C@H]1C[C@@H]2[C@@H](CC[C@H]3C(C)(C)[C@@H](O[C@@H]4O[C@H](CO)[C@@H](O)[C@H](O)[C@H]4O[C@@H]4O[C@@H](C)[C@H](O)[C@@H](O)[C@H]4O)CC[C@]23C)[C@H]1O` [NORALPINDENOSIDE B], in data set [1], the IC50 worked out at 44.3 µM. In addition, the outcome in data set [2], in data set [3], in data set [4] and in data set [6] was inactive. Further, the ED50 in data set [5] is more than 200 µg/mL. Moreover, in data set [7], the viability was more than 80%.

Take `C[C@@H]1O[C@@H](O[C@H]2C(Oc3c(-c4ccc(O)cc4)oc4cc(O)cc(O)c4c3=O)O[C@@H](C)[C@H](O)[C@H]2O)[C@H](O)[C@H](O)[C@H]1O` (stereo partly specified): the IC50 in data set [1] came to 40.1 µM. In addition, the result in data set [2], in data set [3], in data set [4] and in data set [6] was inactive. The viability in data set [7] is more than 80%.

As for `C[C@@H]1O[C@@H](O[C@H]2[C@H](O[C@H]3CC[C@]4(C)C5=C(CC[C@H]4C3(C)C)CO[C@H](C3=CCOC3=O)C5)O[C@H](CO)[C@@H](O)[C@@H]2O)[C@H](O)[C@H](O)[C@H]1O` [ALPINDENOSIDE A], the IC50 in data set [1] was determined as 34.2 µM. Moreover, the result in data set [2], in data set [3], in data set [4] and in data set [6] was inactive. Further, the ED50 in data set [5] was more than 200 µg/mL. For the same molecule, the viability in data set [7] is more than 80%.

In the case of `O=c1c(O)c(-c2ccc(O)c(O)c2)oc2cc(O)cc(O)c12` [QUERCETIN], the IC50 in data set [1] came out at 9.6 µM. In addition, the ED50 in data set [5] amounted to 18 µM.

`C[C@@H]1O[C@@H](O[C@H]2[C@H](O[C@H]3CC[C@]4(C)[C@@H]5C[C@H](C6=CCOC6=O)OC(O)[C@@H]5CC[C@H]4C3(C)C)O[C@H](CO)[C@@H](O)[C@@H]2O)[C@H](O)[C@H](O)[C@H]1O` (stereo partly specified) [ALPINDENOSIDE C]: in data set [1], the half-maximal inhibitory concentration (IC50) came to 38 µM. Also, the result in data set [2], in data set [3], in data set [4] and in data set [6] was inactive. Besides, in data set [5], the ED50 is more than 200 µg/mL. Besides, the viability in data set [7] was more than 80%.

Turning to `C[C@@H]1O[C@@H](O[C@H]2[C@H](Oc3c(-c4ccc(O)c(O)c4)oc4cc(O)cc(O)c4c3=O)O[C@@H](C)[C@H](O)[C@H]2O)[C@H](O)[C@H](O)[C@H]1O`, the IC50 in data set [1] is 32.9 µM. The result in data set [2], in data set [3], in data set [4] and in data set [6] was inactive. Besides, the ED50 in data set [5] was found to be 16.6 µM. Moreover, the viability in data set [7] is more than 80%.

Turning to `CC1(C)[C@@H](O)CC[C@]2(C)C3=C(CC[C@@H]12)CO[C@H](C1=CCOC1=O)C3`, the concentration for half-maximal inhibition (IC50) in data set [1] was 12.2 µM. The result in data set [2], in data set [3], in data set [4] and in data set [6] was inactive. In data set [7], the viability is more than 80%.

As for `CC(=O)OC[C@H]1O[C@@H](O[C@H]2CC[C@]3(C)[C@H]4C[C@H](C5=CCOC5=O)OC(O)[C@@H]4CC[C@H]3C2(C)C)[C@H](O[C@@H]2O[C@@H](C)[C@H](O)[C@@H](O)[C@H]2O)[C@@H](O)[C@@H]1O` (stereo partly specified) [ALPINDENOSIDE D], the concentration for half-maximal inhibition (IC50) in data set [1] was 30 µM. Besides, the result in data set [2], in data set [3], in data set [4] and in data set [6] was inactive. Also, in data set [5], the ED50 is more than 200 µg/mL. Besides, in data set [7], the viability was more than 80%.

By IC50 is commonly meant the point on the concentration scale where inhibition reaches its midpoint.

The values are drawn from ChEMBL document CHEMBL1152398, “Labdane diterpenoid glycosides from Alpinia densespicata and their nitric oxide inhibitory activities in macrophages” (J Nat Prod, 2009).
